# From ChEMBL document CHEMBL1145842, “A selective human H(4)-receptor agonist: (-)-2-cyano-1-methyl-3-[(2R,5R)-5- [1H-imidazol-4(5)-yl]tetrahydrofuran-2-y] methylguanidine” (J Med Chem, 2003)
# Activity calls are given as the source filed them. No cut-off for these calls is given here.
# Key:
# [1] = biological target: T1, Histamine H3 receptor (Homo sapiens, UniProt Q9Y5N1); assay: Efficacy measured for human Histamine H3 receptor relative to histamine; format: functional
# [2] = biological target: T2, Histamine H4 receptor (Homo sapiens, UniProt Q9H3N8); assay: Inhibition of the forskolin-stimulated cAMP production in SK-N-MC cells expressing human Histamine H4 receptor; format: functional, cell-based
# T2 sequence (Q9H3N8 whole entry): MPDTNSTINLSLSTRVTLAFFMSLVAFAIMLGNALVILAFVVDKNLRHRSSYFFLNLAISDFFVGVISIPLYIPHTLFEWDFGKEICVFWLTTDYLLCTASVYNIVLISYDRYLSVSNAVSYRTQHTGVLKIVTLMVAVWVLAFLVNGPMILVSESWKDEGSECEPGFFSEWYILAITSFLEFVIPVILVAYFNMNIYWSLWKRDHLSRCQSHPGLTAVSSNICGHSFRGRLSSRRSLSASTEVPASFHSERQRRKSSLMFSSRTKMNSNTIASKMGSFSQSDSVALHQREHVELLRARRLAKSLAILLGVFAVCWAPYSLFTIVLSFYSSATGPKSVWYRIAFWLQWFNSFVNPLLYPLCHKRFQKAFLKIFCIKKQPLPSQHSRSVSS
# [3] = biological target: T2, Histamine H4 receptor; assay: Histamine H4 receptor competition binding using [3H]Na-methylhistamine
# [4] = biological target: T1, Histamine H3 receptor; assay: Inhibition of the forskolin-stimulated cAMP production in SK-N-MC cells expressing human Histamine H3 receptor; Not effective; format: functional, cell-based
# [5] = biological target: T2, Histamine H4 receptor; assay: Efficacy measured for human Histamine H4 receptor relative to histamine; format: functional
# [6] = biological target: T1, Histamine H3 receptor; assay: Histamine H3 receptor competition binding using [3H]Na-methylhistamine
# [7] = biological target: T1, Histamine H3 receptor; assay: Inhibition of the forskolin-stimulated cAMP production in SK-N-MC cells expressing human Histamine H3 receptor; format: functional, cell-based
# [8] = biological target: T1, Histamine H3 receptor; assay: Compound was tested for H3 receptor competition binding using [3H]- Na-methylhistamine
# Outline: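 Homogenates of SK-N-MC cells stably expressing human H3 receptor, in 50 mM Na2HPO4 pH 7.4, incubated 1 h at 37 °C with 1.0 nM [3H]Nα-methylhistamine with or without competitor. Filtration through GF/C filters pretreated with 0.3% polyethylenimine, three washes with ice-cold 25 mM Tris-HCl, 145 mM NaCl pH 7.4, then scintillation counting.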
# T1 sequence (Q9Y5N1 whole entry): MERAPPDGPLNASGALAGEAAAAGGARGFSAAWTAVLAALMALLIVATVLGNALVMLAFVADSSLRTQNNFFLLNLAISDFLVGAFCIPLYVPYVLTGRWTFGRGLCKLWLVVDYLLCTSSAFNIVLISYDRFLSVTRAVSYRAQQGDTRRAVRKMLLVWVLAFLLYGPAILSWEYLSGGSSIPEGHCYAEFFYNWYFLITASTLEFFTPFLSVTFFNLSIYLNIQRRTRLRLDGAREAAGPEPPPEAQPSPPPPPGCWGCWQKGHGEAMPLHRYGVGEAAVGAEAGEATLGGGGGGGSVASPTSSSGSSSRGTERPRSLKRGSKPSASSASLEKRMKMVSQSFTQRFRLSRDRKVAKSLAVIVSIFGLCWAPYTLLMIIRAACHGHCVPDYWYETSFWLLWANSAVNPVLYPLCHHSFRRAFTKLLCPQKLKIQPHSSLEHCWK
Structure (SMILES),Efficacy [1],EC50 [2],Ki [3],NE [4],Efficacy [5],Ki [6],EC50 [7],Ki [8]
C/N=C(\NC#N)NC[C@H]1CC[C@H](c2c[nH]cn2)O1,0.79,77.6 nM,126 nM,,,,,
"C/N=C(\NC#N)NC[C@H]1CC[C@@H](c2c[nH]cn2)O1 (single isomer, unassigned)",< 0.1,,,inactive,1.07,,,
"NC[C@@H]1CC[C@H](c2c[nH]cn2)O1 (single isomer, unassigned)",1.06,5500 nM,2510 nM,,0.88,2040 nM,776 nM,
NC[C@@H]1CC[C@@H](c2c[nH]cn2)O1,0.91,30900 nM,12900 nM,,0.6,219 nM,105 nM,
c1ccc(COC[C@@H]2CC[C@H](c3c[nH]cn3)O2)cc1,1.06,135 nM,437 nM,,0.91,331 nM,191 nM,
C/N=C(\NC#N)NC[C@@H]1CC[C@@H](c2c[nH]cn2)O1,,21400 nM,20400 nM,,1.06,,,
NC[C@H]1C=C[C@H](c2c[nH]cn2)O1,1,24000 nM,11700 nM,,0.76,1020 nM,269 nM,
"NC[C@H]1C=C[C@@H](c2c[nH]cn2)O1 (single isomer, unassigned)",,75900 nM,12000 nM,,0.71,,> 100000 nM,20000 nM
c1ccc(COC[C@H]2CC[C@H](c3c[nH]cn3)O2)cc1,0.97,741 nM,1050 nM,,0.46,245 nM,91.2 nM,
NC[C@H]1CC[C@H](c2c[nH]cn2)O1 [IMIFURAMINE],1.04,2000 nM,891 nM,,0.7,229 nM,44.7 nM,
"NC[C@@H]1C=C[C@H](c2c[nH]cn2)O1 (single isomer, unassigned)",0.93,40700 nM,21900 nM,,0.74,11500 nM,26900 nM,
NC[C@@H]1C=C[C@@H](c2c[nH]cn2)O1,0.75,85100 nM,> 100000 nM,,0.85,2510 nM,2820 nM,
"NC[C@H]1CC[C@@H](c2c[nH]cn2)O1 (single isomer, unassigned)",0.95,7590 nM,6460 nM,,1.02,1700 nM,813 nM,
"C/N=C(\NC#N)NC[C@@H]1CC[C@H](c2c[nH]cn2)O1 (single isomer, unassigned)",0.43,224 nM,224 nM,,1.01,,,
c1ccc(COC[C@@H]2CC[C@@H](c3c[nH]cn3)O2)cc1,0.66,12900 nM,21400 nM,,0.49,,9550 nM,10500 nM
c1ccc(COC[C@H]2CC[C@@H](c3c[nH]cn3)O2)cc1,0.86,11500 nM,13500 nM,,0.82,6920 nM,9770 nM,
